These results are taken from the array DNA melting data of Ke et al. (doi:10.1101/2024.01.08.574731).

A short description of series [1]: folding enthalpy; higher = less favourable; fluorescence melt of hairpins on a sequencing array, two-state fit. The note with it: sodium 0.088 M. An outline of the steps:
(§1)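 Folding enthalpy and melting temperature were estimated with bootstrapped two-state fits and combined across four replicates by inverse-variance weighting, with fitted temperatures raised by 9.35 °C to match UV melts. The data were Cy3 fluorescence of library hairpins, with annealed Cy3 and quencher oligos, on a sequenced MiSeq flow cell in 50 mM Na-HEPES pH 8.0, 25 mM NaCl, imaged in 2.5 °C steps up to 60 °C and normalised to pre-quench Cy3 and control constructs.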

Series [2] can be described thus: melting temperature; fluorescence melt of hairpins on a sequencing array, two-state fit, raised by 9.35 °C to match UV melts. Conditions: sodium 0.088 M. An outline of the steps: as §1

Turning to GCACAGCGAAAGCCTTGC (((..((....))..))), the folding enthalpy in series [1] is -8.82 kcal/mol. Also, the Tm in series [2] was 39 °C.
As to GGGACGACGAAAGTCCCC (((..(((....)))))), the folding enthalpy in series [1] is -15.2 kcal/mol. The Tm in series [2] came to 49.2 °C.
In the case of GCTTTGCGAAAGCGAGGC ((.(.((....)).).)), in series [1], the folding enthalpy was -17.1 kcal/mol. In series [2], the Tm came to 49.7 °C.
As to GTTCGCGGAAACGCGGAC ((.((((....)))).)), the folding enthalpy in series [1] was -26.6 kcal/mol. Also, the Tm in series [2] amounted to 60.7 °C.
With GGCTCATCGAAAGATGCC (((..(((....)))))), the folding enthalpy in series [1] is -13.3 kcal/mol. For the same sequence, the Tm in series [2] is 37.5 °C.
Regarding GAGTATACGAAAGTACTC (((..(((....)))))), the folding enthalpy in series [1] is -15.7 kcal/mol. Besides, the Tm in series [2] turned out to be 34 °C.
For GGTCACGAAAGTGAGACC ((((((....)))..))), the folding enthalpy in series [1] is -15.7 kcal/mol. Also, the Tm in series [2] turned out to be 45.8 °C.
The corresponding values for GCGTAAGGAAACTTACAC (.(((((....))))).) are -18.4 kcal/mol and 33.4 °C.
As to GCTAATGGAAACGTTAGC (((((.(....).))))), the folding enthalpy in series [1] is -29.7 kcal/mol. In series [2], the Tm is 43.9 °C.
As to GATCCTGGAAACAGAATC (((.(((....))).))), in series [1], the folding enthalpy was -16.8 kcal/mol. The Tm in series [2] amounted to 30.1 °C.
The corresponding values for GCGAACGAAAGTTGTCGC ((((((....)))..))) are -26.2 kcal/mol and 44.1 °C.
For GTTGGCGAAAGCCATAAC ((((((....)))..))), in series [1], the folding enthalpy was -10.2 kcal/mol. The Tm in series [2] worked out at 35.7 °C.
The corresponding values for GCGTCGTAACGC ((((....)))) are -21.4 kcal/mol and 55.3 °C.
The corresponding values for GATATTACGAAAGTAATC (((..(((....)))))) are -11.6 kcal/mol and 34.7 °C.
Consider CTTCCGAAAGGAAG (((((....))))), for which the folding enthalpy in series [1] is -21.3 kcal/mol. The Tm in series [2] was 55.8 °C.
With GGAATACCGAAAGGTTCC (((..(((....)))))), the folding enthalpy in series [1] was -16.1 kcal/mol. In addition, in series [2], the Tm is 36.4 °C.
Regarding GAACGCGAAAGCGATTC ((((((....))).))), the folding enthalpy in series [1] was -14.1 kcal/mol. Besides, the Tm in series [2] was 45.7 °C.
On to GCGAAGGGAAACCTTCAC (.(((((....))))).), for which the folding enthalpy in series [1] is -18.1 kcal/mol. Further, the Tm in series [2] was 38.6 °C.
As to CGTTGCGGAAACGCACG (((.(((....)))))), the folding enthalpy in series [1] was -21.4 kcal/mol. For the same sequence, in series [2], the Tm amounted to 52.8 °C.
The corresponding values for GAGGACCCGAAAGGGCTC (((..(((....)))))) are -12 kcal/mol and 33.9 °C.
As to GATCTACCTATAGATC ((((((....)))))), the folding enthalpy in series [1] is -35 kcal/mol. The Tm in series [2] is 40.5 °C.
The corresponding values for TCACAGAAATGTGA (((((....))))) are -14.6 kcal/mol and 39.8 °C.
The corresponding values for GATCGGACATCCGATC ((((((....)))))) are -38.7 kcal/mol and 55.3 °C.
In the case of GCCTCTGGAAACAAAGGC ((((.((....)).)))), the folding enthalpy in series [1] was -26.1 kcal/mol. In addition, in series [2], the Tm stood at 36.1 °C.
For the sequence GTGAGCGAAAGCTTGCAC ((((((....)))..))), in series [1], the folding enthalpy is -7.82 kcal/mol. Also, the Tm in series [2] stood at 51.4 °C.
Take GCGCAGCGAAAGCGGGGC ((.(.((....)).).)): the folding enthalpy in series [1] is -14.3 kcal/mol. Also, the Tm in series [2] was found to be 57.6 °C.
With GATCCCTGAAGGGATC ((((((....)))))), in series [1], the folding enthalpy is -32.8 kcal/mol. The Tm in series [2] was determined as 64.1 °C.
The corresponding values for GACGTACGAAAGTAAGTC (((.(((....))).))) are -29.2 kcal/mol and 50.6 °C.
Take ATGTGGAAACACAT (((((....))))): the folding enthalpy in series [1] is -20.3 kcal/mol. In series [2], the Tm was found to be 46.1 °C.
For GGTGTTGAAAAACACC ((((((....)))))), the folding enthalpy in series [1] was -37 kcal/mol. In addition, the Tm in series [2] was determined as 57.9 °C.
With TCCAGGAAACTGGA (((((....))))), the folding enthalpy in series [1] is -22.8 kcal/mol. The Tm in series [2] was found to be 46 °C.
Turning to GAACCGGGAAACCGGCTC ((.((((....)))).)), the folding enthalpy in series [1] was -15.7 kcal/mol. In addition, in series [2], the Tm was determined as 46 °C.
The corresponding values for GAAGGACGAAAGTCTTC (((.(((....)))))) are -14.7 kcal/mol and 39.8 °C.
Regarding GATCCATTTGTGGATC ((((((....)))))), the folding enthalpy in series [1] is -44.5 kcal/mol. In addition, the Tm in series [2] was 54.7 °C.
The corresponding values for GCTGGGCGAAAGCCTTGC ((..(((....)))..)) are -17.1 kcal/mol and 53.2 °C.
The corresponding values for GAGATGGGAAACCACCTC (((.(((....))).))) are -31.1 kcal/mol and 36.1 °C.
As to ACCAGGAAACTGGT (((((....))))), the folding enthalpy in series [1] was -21.4 kcal/mol. The Tm in series [2] was 49.2 °C.
The corresponding values for GGGAAGGCGAAAGCCCCC (((..(((....)))))) are -14 kcal/mol and 48.1 °C.
For the sequence GCGTAACGAAAGTTTCGC (((.(((....))).))), the folding enthalpy in series [1] was -41.3 kcal/mol. Moreover, the Tm in series [2] worked out at 57 °C.
As for GGTGCCGAAAGGCCACC ((((((....))).))), the folding enthalpy in series [1] was -18.2 kcal/mol. Also, in series [2], the Tm is 60.4 °C.
Consider GGAGGAACGAAAGTTTCC (((..(((....)))))), for which the folding enthalpy in series [1] was -16.2 kcal/mol. Besides, the Tm in series [2] amounted to 30.4 °C.
The corresponding values for GCCTCCGGAAACAGAGGC (((((.(....).))))) are -36.5 kcal/mol and 48.7 °C.
The corresponding values for GAACGAGGAAACTTGTTC ((((.((....)).)))) are -28.7 kcal/mol and 43.2 °C.
GCCTCCGAAAGGAGCGGC ((((((....)))..))): the folding enthalpy in series [1] is -15.6 kcal/mol. Moreover, the Tm in series [2] was 52.3 °C.
The corresponding values for GGAGTAGCGAAAGCTTCC (((..(((....)))))) are -16.1 kcal/mol and 38.2 °C.
The corresponding values for GCGCCTGCGAAAGCACGC (((..(((....)))))) are -16.7 kcal/mol and 47.7 °C.
The corresponding values for GAACACGAAAGTGCTTTC ((((((....)))..))) are -13 kcal/mol and 27.8 °C.
GTATATGAAAATATAC ((((((....)))))): the folding enthalpy in series [1] is -23.7 kcal/mol. For the same sequence, the Tm in series [2] is 39.1 °C.
On to TCAGTGAAAACTGA (((((....))))), for which the folding enthalpy in series [1] was -16.9 kcal/mol. Also, in series [2], the Tm worked out at 42.6 °C.
In the case of GATCACGAAAGTGAAATC ((((((....)))..))), the folding enthalpy in series [1] was -10.7 kcal/mol. In addition, the Tm in series [2] was found to be 30.2 °C.
The corresponding values for GGCGTCGGAAACGACACC ((.((((....)))).)) are -30.1 kcal/mol and 53.9 °C.
Regarding GAGCTGGGAAACCGGTTC ((.(.((....)).).)), in series [1], the folding enthalpy was -23.3 kcal/mol. Also, the Tm in series [2] is 35.7 °C.
With GATCACGAAAGTGGATC ((((((....))).))), the folding enthalpy in series [1] was -18.2 kcal/mol. The Tm in series [2] was found to be 46.9 °C.
The corresponding values for GCCAATGGAAACATTAGC ((.((((....)))).)) are -17.4 kcal/mol and 32.1 °C.
The corresponding values for GTTACCGGAAACGGTGAC ((.((((....)))).)) are -30.4 kcal/mol and 51.2 °C.
Regarding GATCTAGTTATAGATC ((((((....)))))), the folding enthalpy in series [1] is -33.8 kcal/mol. In addition, in series [2], the Tm amounted to 48.9 °C.
For GATCACCTTGTGATC ((((((...)))))), the folding enthalpy in series [1] is -40.9 kcal/mol. Moreover, the Tm in series [2] was determined as 58.8 °C.
In the case of GCGTAGCGAAAGCGATGC ((.(.((....)).).)), in series [1], the folding enthalpy is -13.9 kcal/mol. Also, the Tm in series [2] is 51.6 °C.
For GCGTCCGAAAGGAACGC ((((((....))).))), in series [1], the folding enthalpy is -35.7 kcal/mol. Also, the Tm in series [2] was 64.9 °C.
For GATTGTGGAAACGCAATC (((((.(....).))))), the folding enthalpy in series [1] was -35.5 kcal/mol. Moreover, the Tm in series [2] was determined as 47.2 °C.
The corresponding values for GACCAGCGAAAGCTCGTC (((.(((....))).))) are -18.6 kcal/mol and 42.4 °C.
The corresponding values for GCGACCGCTCGC ((((....)))) are -17.3 kcal/mol and 48.1 °C.
On to GTACTCGAAAGAGGATAC ((((((....)))..))), for which the folding enthalpy in series [1] was -13.2 kcal/mol. The Tm in series [2] was found to be 28.5 °C.
The corresponding values for GTGAATCGAAAGATGCAC (((.(((....))).))) are -31.4 kcal/mol and 50.3 °C.
The corresponding values for GCACAGCGAAAGCTAAGC ((..(((....)))..)) are -12.1 kcal/mol and 40.4 °C.
The corresponding values for GCATTGCGAAAGCTATGC ((((.((....)).)))) are -38.9 kcal/mol and 62.5 °C.
For GAGGGCGAAAGCCTACTC ((((((....)))..))), the folding enthalpy in series [1] is -11 kcal/mol. Further, in series [2], the Tm turned out to be 41.1 °C.
The corresponding values for GGAAGCGAAAGCTTATCC ((((((....)))..))) are -9.74 kcal/mol and 34.6 °C.
For the sequence GTGGCTCGAAAGAGACAC (((.(((....))).))), the folding enthalpy in series [1] was -40.1 kcal/mol. In addition, the Tm in series [2] turned out to be 68.9 °C.
Regarding GCGCCGCGAAAGCCACGC (((..((....))..))), the folding enthalpy in series [1] is -17.4 kcal/mol. The Tm in series [2] worked out at 50.1 °C.
As for GACTTACGAAAGTACGTC (((.(((....))).))), in series [1], the folding enthalpy was -33.2 kcal/mol. The Tm in series [2] stood at 44.3 °C.
Take GTAGTACCGAAAGGTTAC (((..(((....)))))): the folding enthalpy in series [1] is -11.1 kcal/mol. The Tm in series [2] came to 29.8 °C.
Take GCCAGTACGAAAGTAGGC (((..(((....)))))): the folding enthalpy in series [1] is -23.8 kcal/mol. For the same sequence, the Tm in series [2] came to 43.4 °C.
Consider GATCCGCGCTCGGATC ((((((....)))))), for which the folding enthalpy in series [1] was -37.3 kcal/mol. For the same sequence, the Tm in series [2] worked out at 57.4 °C.
